Experimental findings from ChEMBL document CHEMBL1146016, “Synthesis and structure-activity relationships of 3,4-diaminocyclobut-3-ene-1,2-dione CXCR2 antagonists” (Bioorg Med Chem Lett, 2006) are described below.

In data set [1] the target is T1, C-X-C chemokine receptor type 2 (Homo sapiens, UniProt P25025).
T1 sequence (P25025 whole entry): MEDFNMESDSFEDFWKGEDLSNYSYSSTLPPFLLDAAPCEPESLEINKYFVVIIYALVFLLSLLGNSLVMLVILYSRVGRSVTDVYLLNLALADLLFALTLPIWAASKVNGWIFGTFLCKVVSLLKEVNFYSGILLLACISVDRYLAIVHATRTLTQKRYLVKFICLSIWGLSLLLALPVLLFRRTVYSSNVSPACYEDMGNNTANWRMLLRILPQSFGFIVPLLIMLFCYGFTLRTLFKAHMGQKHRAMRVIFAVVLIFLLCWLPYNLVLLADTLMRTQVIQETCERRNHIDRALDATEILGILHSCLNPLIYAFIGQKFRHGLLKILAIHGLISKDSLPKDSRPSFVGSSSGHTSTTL
Put plainly: Displacement of [125I]IL8 from human CXCR2 expressed in CHO cells. The data set is classed as cell-based. For orientation: In a radioligand displacement assay an active substance lowers the binding of a labelled ligand.

The nature of data set [2]: Metabolic stability in human liver microsome after 30 min at 37 degreeC. The format is ADME. As to conditions: liver microsomes, read-out: Stability. The method in brief: (§1)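 Liver microsomes (human or rat) incubated with compound at 1 µM final for 30 min at 37 °C in 100 mM potassium phosphate pH 7.4 with 1 mM β-NADPH; reported as percent parent remaining; means ± SD of two or more measurements.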
(Liver microsomes are a subcellular fraction often used to study metabolism.)

Data set [3] is described as follows: Permeability across Caco-2 cell membrane. The data set is classed as ADME, cell-based. As to conditions: human. An outline of the steps: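 Caco-2 monolayers in a commercial HTS Caco-2 system run per kit instructions; apicalto-basolateral apparent permeability (nm/s), binned as low or high predicted absorption; means ± SD of two or more measurements.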
For orientation: Passage across Caco-2 layers is used to estimate intestinal permeability.

A short description of data set [4]: Metabolic stability in rat liver microsome after 30 min at 37 degreeC. The following applies: liver microsomes, read-out: Stability. The data set is classed as ADME. An outline of the steps: as §1

As a reminder, the IC50 is the concentration at which inhibition is half-maximal. As to `CNC(=O)c1cccc(/N=c2\c(O)c(O)\c2=N/c2ccccc2)c1O`, the IC50 in data set [1] was determined as 22 nM.

For `O=C(O)c1cccc(/N=c2\c(O)c(O)\c2=N/c2ccccc2)c1O`, the IC50 in data set [1] was found to be 1000 nM.

For `CC(C)/N=c1\c(O)c(O)\c1=N/c1cccc(C(=O)N(C)C)c1O`, in data set [1], the IC50 turned out to be 10 nM.

In turn, `CN(C)C(=O)c1cccc(/N=c2\c(O)c(O)\c2=N/C(C)(C)C)c1O` displayed an IC50 in data set [1] of 14 nM.

Consider `NC(=O)c1cccc(/N=c2\c(O)c(O)\c2=N/c2ccccc2)c1O`, for which the IC50 in data set [1] was determined as 34 nM.

What is called Papp is the rate of passage across a membrane or cell layer, normalised by area and donor concentration. Read a low Papp as slow passage. With `CCC(CC)/N=c1\c(O)c(O)\c1=N/c1cccc(C(=O)N(C)C)c1O`, the remaining at 0.5 h in data set [2] amounted to 82%; in data set [4], 75%. The apparent permeability coefficient (Papp) in data set [3] is 12 ×10⁻⁶ cm/s.

The compound `O=c1c(O)c(Nc2cc([N+](=O)[O-])ccc2O)/c1=N/c1ccccc1` had an IC50 in data set [1] of 56 nM.

`O=C(NCc1ccccc1)c1cccc(Nc2c(O)c(=O)/c2=N\c2ccccc2)c1O` returned an IC50 in data set [1] of 139 nM.

Compound `CN(c1ccccc1O)c1c(Nc2ccccc2)c(=O)c1=O` gave an IC50 in data set [1] of 28600 nM.

`O=c1c(O)c(Nc2ccc([N+](=O)[O-])cc2)/c1=N/c1ccccc1` registered an IC50 in data set [1] of 8600 nM.

Consider `COC(=O)c1cccc(/N=c2\c(O)c(O)\c2=N/c2ccccc2)c1O`, for which, in data set [1], the IC50 is 53 nM.

In data set [1], `CCNC(=O)c1cccc(/N=c2\c(O)c(O)\c2=N/c2ccccc2)c1O` came in with an IC50 of 65 nM.

Compound `O=c1c(O)c(Nc2ccc([N+](=O)[O-])cc2O)/c1=N/c1ccccc1` had an IC50 in data set [1] of 36 nM.

In data set [1], `CN(C)C(=O)c1cccc(/N=c2\c(O)c(O)\c2=N/C2CCCCC2)c1O` came in with an IC50 of 10 nM.

In turn, `CN(C)C(=O)c1cccc(/N=c2\c(O)c(O)\c2=N/Cc2ccco2)c1O` gave an IC50 in data set [1] of 41 nM.

The compound `O=c1c(O)c(Nc2ccccc2)/c1=N/c1ccccc1O` returned an IC50 in data set [1] of 476 nM.

In the case of `CN(C)C(=O)c1cccc(/N=c2\c(O)c(O)\c2=N/CCc2ccccc2)c1O`, the IC50 in data set [1] came to 926 nM.

The compound `O=C(O)c1ccc(/N=c2\c(O)c(O)\c2=N/c2ccccc2)c(O)c1` came in with an IC50 in data set [1] of 3100 nM.

Compound `N#Cc1ccc(O)c(Nc2c(O)c(=O)/c2=N\c2ccccc2)c1` came in with an IC50 in data set [1] of 74 nM.

For `CN(C)C(=O)c1cccc(/N=c2\c(O)c(O)\c2=N/[C@@H]2CCc3ccccc32)c1O`, in data set [1], the 50% inhibitory concentration (IC50) is 548 nM.

With `CN(C)C(=O)c1cccc(/N=c2\c(O)c(O)\c2=N/C2CCOCC2)c1O`, in data set [1], the IC50 was 171 nM.

Turning to `CN(C)C(=O)c1cccc(/N=c2\c(O)c(O)\c2=N/c2ccccc2)c1O`, the remaining at 0.5 h in data set [2] was determined as 64%; in data set [4], 67%. In data set [3], the Papp was 2.4 ×10⁻⁶ cm/s. In data set [1], this compound displayed an IC50 of 2 nM.

Compound `CN(C)C(=O)c1cccc(/N=c2/c(N(C)c3ccccc3)c(O)c2=O)c1O` yielded an IC50 in data set [1] of 7200 nM.

Regarding `CN(C)C(=O)c1cccc(/N=c2\c(O)c(O)\c2=N/C2CCCC2)c1O`, the remaining at 0.5 h amounted to 72% in data set [2] and 56% in data set [4]. In data set [3], this compound registered a Papp of 10.1 ×10⁻⁶ cm/s. The compound also showed an IC50 in data set [1] of 8 nM.

Compound `CN(C)C(=O)c1cc(Cl)cc(/N=c2\c(O)c(O)\c2=N/c2ccccc2)c1O` returned an IC50 in data set [1] of 2 nM.

`N#Cc1ccc(Nc2c(O)c(=O)/c2=N\c2ccccc2)c(O)c1` yielded an IC50 in data set [1] of 3 nM.
